Key:
[1] = target: T1, XPO1 (Homo sapiens, UniProt O14980); assay: XPO1 total protein in primary CLL cells; assay type: cell-based; conditions: 0.5 μM
Procedure, shortened: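 Freshly isolated patient CLL cells were treated with DMSO or 0.5 μM compound and harvested at 2, 4, 8 and 18 h (N=3). Cells were lysed in RIPA buffer, resolved by SDS-PAGE and immunoblotted for XPO1. Signal was detected by chemiluminescence and quantified by densitometry.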

[2] = test system: primary AML samples; assay: Proliferation assay; assay type: cell-based; conditions: Homo sapiens
Procedure, shortened: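 Primary AML cells came from blood or frozen bone marrow of three newly diagnosed, untreated patients, collected under informed consent. Viability was measured by WST-1 assay after treatment with the test compound.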

[3] = test system: IkB; assay: Nuclear retention of IkB in CLL cells; assay type: cell-based, Human; conditions: 0.5 μM
Procedure, shortened: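 Treated primary CLL cells were fractionated into nuclear extracts with a commercial kit. Proteins were resolved by SDS-PAGE and probed with anti-IκB antibodies. Bands were detected by chemiluminescence and quantified by densitometry.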

[4] = test system: MV4-11; assay: MV4-11 xenograft mouse model of AML; assay type: in vivo, NSG mice; conditions: day 21
[5] = target: T2, XPO1 (Saccharomyces cerevisiae, UniProt P30822, DEL377-413/T539C); assay: Pull-down inhibition assay of XPO1 with immobilized NESs; assay type: biochemical; conditions: 10uM inhibitor
Procedure, shortened: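 Purified recombinant yeast XPO1 (2 μM) was pre-incubated with RanGTP (10 μM) and 10 μM inhibitor for varying times at 4°C. The mixture was rotated with immobilized GST-PKI NES for 1 h. After extensive washing, bound protein was resolved by SDS-PAGE and stained with Coomassie Blue.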

[6] = test system: p53; assay: Confocal microscopy of p53 localization in MV4-11; assay type: cell-based; conditions: MV4-11, confocal microscopy
Procedure, shortened: (§1)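 About 200,000 cells were cytospun onto slides, then fixed, permeabilized, blocked and immunostained for p53 (MV4-11) or NPM1 (OCI-AML3). DNA was counterstained with DAPI, and subcellular localization was imaged by confocal microscopy using merged channels.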

[7] = Brain penetration, mouse; assay type: in vivo
[8] = Brain penetration, rat; assay type: in vivo
[9] = test system: ABC-DLBCL cell lines; assay: Proliferation of ABC-DLBCL cell lines by MTS; assay type: cell-based
[10] = test system: Eμ-TCL1 leukemic splenocytes; assay: Eμ-TCL1-C57BL/6 transplant mouse model of CLL; assay type: in vivo, C57BL/6 mice
Procedure, shortened: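 CD19+CD5+ splenocytes (1×10^7) from an Eμ-TCL1 donor with active leukemia (>10% CD45+CD5+CD19+ in blood) and splenomegaly were injected into C57BL/6 mice by tail vein. At onset (≥10% CD45+CD5+CD19+), mice were randomized to oral gavage with vehicle (0.5% methylcellulose/1% Tween80), test compound 15 mg/kg daily or twice weekly, or ibrutinib 20 mg/kg. Blood flow cytometry was done weekly and spleen volume measured at euthanasia. Kaplan-Meier/log-rank, mixed-effects model, ANOVA (log-transformed, Dunnett).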

[11] = Plasma accumulation after repetitive dosing; assay type: in vivo; conditions: data not shown
[12] = target: T1, XPO1; assay: XPO1 degradation by SINE compound treatment in HT1080 cells; assay type: cell-based; conditions: 25-1000 nM, 18 hours
[13] = Brain penetration, monkey; assay type: in vivo
[14] = test system: GC-DLBCL cell lines; assay: Proliferation of GC-DLBCL cell lines by MTS; assay type: cell-based
[15] = target: T2, XPO1; assay: Reversibility of inhibitor conjugation to XPO1; assay type: biochemical; conditions: 10uM inhibitor; dialysis or DTT, 24 hours
Procedure, shortened: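 XPO1 was incubated in triplicate with 10 μM inhibitor, then dialysed or treated with DTT. It was then used in a binding assay with RanGTP and immobilized GST-MVM NES, with bound proteins resolved by SDS-PAGE and Coomassie staining. XPO1 band intensities were quantified and expressed as percentage of DMSO-treated controls.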

[16] = test system: primary CLL cells; assay: Cytotoxicity in primary CLL cells by MTS; assay type: cell-based, Human; conditions: 48h (24h in Supplementary Figure 6)
[17] = test system: primary CLL cells; assay: Apoptosis of primary CLL cells by annexin-V/PI in FBS or human serum; assay type: cell-based; conditions: 10% fetal bovine serum or human serum, 24h
[18] = test system: NPM1; assay: Confocal microscopy of NPM1 localization in OCI-AML3; assay type: cell-based
Procedure, shortened: as §1

T1 sequence (O14980 whole entry): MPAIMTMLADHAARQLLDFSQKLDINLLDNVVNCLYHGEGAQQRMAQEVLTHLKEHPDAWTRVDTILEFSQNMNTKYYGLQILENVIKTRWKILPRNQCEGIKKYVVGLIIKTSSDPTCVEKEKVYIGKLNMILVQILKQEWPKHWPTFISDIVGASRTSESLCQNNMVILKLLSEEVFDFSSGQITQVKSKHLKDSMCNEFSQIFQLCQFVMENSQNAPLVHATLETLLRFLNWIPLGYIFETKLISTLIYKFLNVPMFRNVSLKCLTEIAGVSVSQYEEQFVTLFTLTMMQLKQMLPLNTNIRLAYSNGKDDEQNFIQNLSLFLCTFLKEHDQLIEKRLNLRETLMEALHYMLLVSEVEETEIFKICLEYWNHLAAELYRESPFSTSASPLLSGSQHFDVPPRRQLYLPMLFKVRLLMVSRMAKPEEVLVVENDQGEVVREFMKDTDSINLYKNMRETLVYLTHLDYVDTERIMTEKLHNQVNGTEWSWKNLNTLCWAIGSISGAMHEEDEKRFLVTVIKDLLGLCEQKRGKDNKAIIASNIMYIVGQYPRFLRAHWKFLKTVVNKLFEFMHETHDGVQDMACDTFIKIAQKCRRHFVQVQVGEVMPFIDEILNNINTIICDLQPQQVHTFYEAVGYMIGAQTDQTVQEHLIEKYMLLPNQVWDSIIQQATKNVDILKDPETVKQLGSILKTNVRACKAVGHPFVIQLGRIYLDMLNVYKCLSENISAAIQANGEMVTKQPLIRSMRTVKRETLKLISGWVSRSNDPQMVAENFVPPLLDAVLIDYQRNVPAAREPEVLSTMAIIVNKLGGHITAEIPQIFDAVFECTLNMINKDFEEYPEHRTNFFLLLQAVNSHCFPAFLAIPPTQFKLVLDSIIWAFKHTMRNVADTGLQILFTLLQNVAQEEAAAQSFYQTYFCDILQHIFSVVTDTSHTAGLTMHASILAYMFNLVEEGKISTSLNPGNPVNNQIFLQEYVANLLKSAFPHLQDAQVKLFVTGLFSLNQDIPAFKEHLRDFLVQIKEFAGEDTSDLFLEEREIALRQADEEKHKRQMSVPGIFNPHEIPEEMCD

Compound: O=C(/C=C\n1cnc(-c2cc(C(F)(F)F)cc(C(F)(F)F)c2)n1)NNc1cnccn1 [KPT-330, selinexor, reference compound]
- Time post-treatment at which XPO1 total protein was decreased [1]: ≤ 4 h
- IC50 [2]: 100 nM
- Time of treatment to nuclear retention of IkB [3]: ≤ 8 h
- White blood cell count (WBC) vs vehicle ([4]; 20 mg/kg 2x/week): significantly reduced WBC
- Incubation time with XPO1 to completely inhibit XPO1 binding to PKI NES [5]: 60 min

Compound: NC(=O)/C(=C/n1cnc(-c2cc(C(F)(F)F)cc(C(F)(F)F)c2)n1)c1cncnc1 [KPT-8602]
- Accumulation of p53 in the nucleus [6]: significant accumulation
- Mean Concentration at 2h post dose Brain ([7]; Mouse, po 5 mg/kg): 105 ng·h/g
- Mean Concentration at 2h post dose Plasma ([7]; Mouse, po 5 mg/kg): 550 ng·h/mL
- Kp at 2 h ([7]; mouse, brain/plasma, po, 5 mg/kg): 0.19
- Time post-treatment at which XPO1 total protein was decreased [1]: ≤ 4 h
- Mean Concentration at 2h post dose Brain ([8]; Rat, po 5 mg/kg): 70 ng·h/g
- Mean Concentration at 2h post dose Plasma ([8]; Rat, po 5 mg/kg): 320 ng·h/mL
- Kp at 2 h ([8]; rat, brain/plasma, po, 5 mg/kg): 0.22
- Proliferation of ABC-DLBCL cell lines [9]: inhibited proliferation
- Median OS ([10]; Fig.4A cohort, 15 mg/kg daily, oral gavage, vehicle 33 days): 70 days
- Percentage of CD5+ B-cells in peripheral blood vs vehicle or KPT-8602 2x/week ([10]; Fig.4B, 15 mg/kg daily, three weeks post-treatment, p<0.001): significantly lower
- Spleen size at study removal vs all other groups ([10]; Fig.4C, 15 mg/kg daily, p<0.001): significantly smaller
- Spleen size vs vehicle or ibrutinib alone ([10]; Fig.4F cohort, KPT-8602 15 mg/kg daily, p<0.001): significantly smaller
- Change in body weight ([10]; daily treatment, after 28 days): did not cause a significant change in body weight
- Accumulation in plasma after repetitive dosing [11]: does not accumulate in plasma after repetitive dosing
- XPO1 degradation [12]: induces XPO1 degradation in HT1080 cells in a dose-dependent manner
- Mean Concentration at 2h post dose Brain ([13]; Monkey, po 10 mg/kg): <32 ng·h/g
- Mean Concentration at 2h post dose Plasma ([13]; Monkey, po 10 mg/kg): 1310 ng·h/mL
- Kp at 2 h ([13]; monkey, brain/plasma, po, 10 mg/kg): < 0.02
- Proliferation of GC-DLBCL cell lines [14]: inhibited proliferation
- Reversibility of conjugation to XPO1 [15]: slowly reversible manner
- IC50 [2]: 300 nM
- Killing of primary CLL cells vs vehicle [16]: induced dose-dependent killing of primary CLL cells
- Time of treatment to nuclear retention of IkB [3]: ≤ 8 h
- Apoptosis of CLL cells in FBS and HS [17]: effective in inducing apoptosis of CLL cells in both FBS and HS
- Accumulation of NPM1 in the nucleus [18]: significant accumulation
- White blood cell count (WBC) vs vehicle ([4]; 15 mg/kg daily and x2/week): significantly reduced WBC
- Incubation time with XPO1 to completely inhibit XPO1 binding to PKI NES [5]: 60 min

Compound: C=CC(=O)N1CCC[C@@H](n2nc(-c3ccc(Oc4ccccc4)cc3)c3c(N)ncnc32)C1 [ibrutinib, reference compound]
- Median OS ([10]; Fig.4D cohort, ibrutinib 20 mg/kg daily, vehicle 20 days): 26 days

Reference: PMC5143172 (Leukemia, 2016)
